Test results: ChEMBL document CHEMBL2163259, “ADME-guided design and synthesis of aryloxanyl pyrazolone derivatives to block mutant superoxide dismutase 1 (SOD1) cytotoxicity and protein aggregation: potential application for the treatment of amyotrophic lateral sclerosis” (J Med Chem, 2012)
≈ marks a conversion by molar mass, not a printed value. Calls of active or inactive are those of the source.

Experiments:
[1] = tested on: Superoxide dismutase [Cu-Zn] (Homo sapiens), P00441 [G94A]; experiment: Inhibition of SOD1 G93A mutant aggregation-induced cytotoxicity in rat PC12 cells assessed as cell viability incubated for 24 hrs and measured 72 hrs post compound dose by cytotoxicity protection assay; format: cell-based; conditions: PC-12
Summary of the method: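 PC12 cells expressing G93A SOD1-YFP fusion seeded 15000 cells/well, grown 24 h before dosing. 12-point dose response, top 32 μM, twofold dilutions. After 24 h, MG132 added (100 nM final). Viability measured 48 h later with Calcein-AM (1 μM final, 20 min, room temperature) fluorescence. EC50 derived from dose-response.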

[2] = Intrinsic clearance in human microsomes at 5 uM incubated for 1 hr at 37 degC in presence of NADPH; format: ADME, Microsome
[3] = Half life in human microsomes at 5 uM incubated for 1 hr at 37 degC in presence of NADPH; format: ADME, Microsome
[4] = Intrinsic clearance in human microsomes at 5 uM incubated for 1 hr at 37 degC in absence of NADPH; format: ADME, Microsome
[5] = Intrinsic clearance in mouse microsomes at 5 uM incubated for 1 hr at 37 degC in presence of NADPH; format: ADME, Microsome
[6] = Half life in mouse microsomes at 5 uM incubated for 1 hr at 37 degC in presence of NADPH; format: ADME, Microsome
[7] = Aqueous solubility of the compound in PBS after 45 mins; format: physicochemical
[8] = Aqueous solubility of the compound in PBS after 16 hrs; format: physicochemical
[9] = (§1) Apparent permeability from apical to basolateral side in human Caco2 cells; format: ADME, cell-based; conditions: Caco-2
[10] = (§2) Apparent permeability from basolateral to apical side in human Caco2 cells; format: ADME, cell-based; conditions: Caco-2
[11] = Efflux ratio of permeability from basolateral to apical side over apical to basolateral side in human Caco2 cells; format: ADME, cell-based; conditions: Caco-2
Cerebral cortex neuron = experiment: Cytoprotection in rat Primary cortical neurons incubated for 24 hrs and measured 72 hrs post compound dose by cytotoxicity protection assay; format: functional, cell-based
Summary of the method: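 Primary cortical neurons from E18 Sprague-Dawley or Fischer 344 rat brain, dissociated with papain (2 mg/mL, 30 min, 37 °C), plated on poly-D-lysine at 20,000 cells/well, cultured 5 days (~90% neurons). Six-point dose response from 100 μM top, roughly one-third dilutions; 24 h pre-incubation, then MG132 100 nM. Viability read 48 h later by Calcein-AM (1 μM, 20 min, RT) fluorescence. Active = viability ≥5 SD above MG132 controls.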

Mus musculus [12] = experiment: Neuroprotective activity in SOD1 G93A mutant B6SJL mouse ALS model assessed as extension of life span at 16 mg/kg; format: functional
Mus musculus [13] = experiment: Neuroprotective activity in SOD1 G93A mutant B6SJL mouse ALS model assessed as extension in life span at 22 mg/kg; format: functional
Caco-2 [14] = experiment: as §1; format: ADME, cell-based
Caco-2 [15] = experiment: as §2; format: ADME, cell-based
[16] = Drug metabolism in rat liver microsomes at 15 uM after 20 mins in presence of NADPH; format: ADME, Microsome; conditions: read-out: Drug metabolism
Summary of the method: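 Rat liver microsomes (1 mg/mL protein) in PBS pH 7.4 with NADPH-regenerating system (1.3 mM NADP+, 3.3 mM glucose-6-phosphate, 0.4 U/mL G6PDH, 3.3 mM MgCl2). Compound at 15 μM, 37 °C for 0 and 20 min. HPLC on C18 (acetonitrile/water 25/75, 0.1% TFA). Peak-area response ratio to internal standard, normalised to t = 0.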

Liver microsomes [17] = experiment: Drug metabolism in rat liver microsomes assessed as sulfoxide metabolite formation at 15 uM incubated for 5 to 60 mins in presence of NADPH by HPLC analysis; format: ADME, Microsome
Summary of the method: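 Substrate (15 μM) incubated at 37 °C with rat liver microsomes plus NADPH-regenerating system for 0–60 min. Reaction stopped with acetonitrile, chilled at −78 °C, centrifuged. Supernatant run on isocratic HPLC (acetonitrile/water 25/75, 0.1% TFA). Sulfoxide identified against synthetic sulfoxide and sulfone standards (10 μM) by retention time.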

Liver microsomes [18] = experiment: Drug metabolism in rat liver microsomes assessed as sulfoxide metabolite formation at 5 uM incubated for 10 to 60 mins in presence of NADPH by HPLC analysis LC/MS/MS analysis; format: ADME, Microsome
Summary of the method: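 Duplicate incubations at 5 μM with or without rat liver microsomes, with and without NADPH, for 0, 10, 20, 40 and 60 min. Protein precipitated with acetonitrile containing internal standard. Supernatant analysed by LC/MS/MS (C18, acetonitrile-water gradient, ESI, MRM). Controls lacked microsomes or compound.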

Superoxide dismutase [Cu-Zn] (Homo sapiens), P00441 [G94A], sequence (P00441 whole entry G94A, the tested form may be a part): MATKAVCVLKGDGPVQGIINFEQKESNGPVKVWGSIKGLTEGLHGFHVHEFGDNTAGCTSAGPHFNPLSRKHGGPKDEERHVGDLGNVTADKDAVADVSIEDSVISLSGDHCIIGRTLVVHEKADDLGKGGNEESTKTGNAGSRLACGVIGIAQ

Work on `O=c1cc(COc2cc(-c3ccccc3)cc(-c3ccccc3)c2)[nH][nH]1` yielded an Activity [1] of 100%.
Work on `O=c1cc(COc2cc(Br)cc(Br)c2)[nH][nH]1` yielded an Activity [1] of 100%.
`CCc1ccc(OCc2cc(=O)[nH][nH]2)cc1` showed an Activity [1] of 100%.
Work on `CC(C)(C)c1cccc(OCc2cc(=O)[nH][nH]2)c1` yielded an Activity [1] of 100%.
In the case of `O=c1cc(C[S+]([O-])c2ccc(Cl)cc2)[nH][nH]1` (stereo not drawn), the Activity [1] was 35%.
`O=c1cc(COc2cccc(Br)c2)[nH][nH]1` showed an Activity [1] of 100%.
For `O=c1cc(CSc2cc(Cl)cc(Cl)c2)[nH][nH]1`, the Activity [1] was 100%.
In the case of `O=c1cc(CS(=O)(=O)c2cc(Cl)cc(Cl)c2)[nH][nH]1`, the Activity [1] was 100%, the CLint scaled at 5 µM [2] was 4.5 mL/min/kg and the half-life at 5 µM [3] was > 1 h. For the same compound, the CLint scaled at 5 µM [4] was 1.3 mL/min/kg, the CLint scaled at 5 µM [5] was 15.3 mL/min/kg and the half-life at 5 µM [6] was > 1 h. For the same compound, the solubility at 0.75 h ([7]; PBS) was ≥ 500 µM, the solubility at 16 h ([8]; PBS) was ≥ 500 µM and the Papp A→B [9] was 27 ×10⁻⁶ cm/s. For the same compound, the Papp B→A [10] was 4.4 ×10⁻⁶ cm/s, the efflux ratio [11] was 0.2 and the Activity (Cerebral cortex neuron) was “Active”.
With `O=c1cc(CSc2c(Cl)cccc2Cl)[nH][nH]1` the Activity [1] was 100% and the Activity (Cerebral cortex neuron) was “Active”.
Work on `O=c1cc(COc2cc(C(F)(F)F)cc(C(F)(F)F)c2)[nH][nH]1` yielded an Activity [1] of 100%.
Compound `Nc1nc2ccc(OC(F)(F)F)cc2s1` [RILUZOLE] has an Activity (Mus musculus [12]) of 7.5% and an Activity (Mus musculus [13]) of 11%.
Work on `O=c1cc(COc2cccc(-c3ccccc3)c2)[nH][nH]1` yielded an Activity [1] of 100%.
`O=c1cc(COc2cc(F)cc(F)c2)[nH][nH]1` gave an Activity [1] of 100%.
Compound `O=c1cc(COc2ccc(Cl)cc2)[nH][nH]1` has an Activity [1] of 100%, a t1/2 ([3]; 1 h, 5 µM) of 2.32 h and a t1/2 ([6]; 1 h, 5 µM) of 2.38 h. For the same compound, the solubility ([7]; buffer, 0.75 h) was 250 µM (≈ 56.2 µg/mL), the solubility ([8]; buffer, 16 h) was 250 µM (≈ 56.2 µg/mL) and the Papp (Caco-2 [14]) was 43 ×10⁻⁶ cm/s. It also gave a Papp (Caco-2 [15]) of 28 ×10⁻⁶ cm/s and an efflux ratio [11] of 0.6.
Work on `Cc1cc(-c2ccccc2)nnc1NCCN1CCOCC1` [MINAPRINE] yielded a metabolised at 20 min, 15 µM [16] of 41%.
With `Cc1cc([S+]([O-])Cc2cc(=O)[nH][nH]2)c(C)cc1Cl` (stereo not drawn) the Activity [1] was 100%.
For `CCc1cccc(OCc2cc(=O)[nH][nH]2)c1`, the Activity [1] was 100%.
In the case of `O=c1cc(CSc2ccc(Cl)cc2)[nH][nH]1`, the Activity [1] was 100%, the metabolised at 20 min, 15 µM [16] was 88% and the Drug metabolism (Liver microsomes [17]) was “Active”. For the same compound, the Drug metabolism (Liver microsomes [18]) was “Active”.
In the case of `Cc1cc(S(=O)(=O)Cc2cc(=O)[nH][nH]2)c(C)cc1Cl`, the Activity [1] was 100%.
`O=c1cc(CS(=O)(=O)c2ccc(Cl)cc2)[nH][nH]1` gave an Activity [1] of 100%.
